ChEMBL document CHEMBL3779792, “Anti-proliferative evaluation of monoterpene derivatives against leukemia” (Eur J Med Chem, 2016)
Activity calls are given as the source filed them. No cut-off for these calls is given here.

Tests used:
BJ = assay: Cytotoxicity against human BJ cells after 72 hrs by Cell-Titer Glo assay; format: cell-based
NALM-6 [1] = assay: Induction of apoptosis in human NALM6 cells assessed as cleaved PARP level at 4.5 uM measured from 3 to 6 hrs by immunoblot analysis; format: functional, cell-based
Procedure, shortened: (§1)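 Immunoblots for activated caspase-3, activated caspase-7, and cleaved and uncleaved PARP. Cells were treated for 3, 6, 12 and 24 hr at 8.0 µM (SEM) or 4.5 µM (Nalm06). Negative controls were DMSO vehicle and an analog at 20 µM.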

[2] = molecular target: T1, c-Jun N-terminal kinase, JNK (Homo sapiens) (UniProt P45983+P53779+P45984); assay: Induction of JNK phosphorylation in human SEM cells at 8 uM after 3 to 12 hrs by immunoblot analysis; format: cell-based
Procedure, shortened: (§2)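 Immunoblot of phospho-JNK and total JNK after 3, 6, 12 and 24 hr treatment at 8.0 µM (SEM) or 4.5 µM (Nalm06), with DMSO and an analog at 20 µM as negative controls. Quantified as the phospho/total JNK ratio normalized to DMSO (set to 1.0).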

SEM cells [3] = assay: Induction of apoptosis in human SEM cells assessed as activated caspase3 levels at 8 uM after 6 hrs by immunoblot analysis; format: functional, cell-based; procedure, shortened: as §1
Raji = assay: Cytotoxicity against human Raji cells after 72 hrs by Cell-Titer Glo assay; format: functional, cell-based
[4] = Cytotoxicity against human SEM cells after 72 hrs by Cell-Titer Glo assay; format: functional, cell-based
SEM cells [5] = assay: Effect on cell cycle in human SEM cells assessed as accumulation at S phase at 8.5 uM after 24 hrs by propidium iodide staining based flow cytometry analysis (reference value: 46.62%); format: functional
SEM cells [6] = assay: Effect on cell cycle arrest in human SEM cells assessed as accumulation at G2/M phase at 8.0 uM after 24 hrs by propidium iodide staining based flow cytometry analysis (reference value: 7.63%)
SEM cells [7] = assay: Induction of apoptosis in human SEM cells assessed as necrotic cells at 8 uM measured after 24 hrs by annexin V-propidium iodide staining based flow cytometric analysis (reference value: 0.0%); format: functional
Procedure, shortened: (§3)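 SEM and Nalm06 cells were treated for 24 hr, then stained with fluorochrome-labeled Annexin V and propidium iodide for flow cytometry. Quadrants were scored as viable, early apoptotic, late apoptotic (Q2) and necrotic. DMSO was the negative control and 1 µM staurosporine the positive control. Representative of 3 independent experiments.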

SEM cells [8] = assay: Induction of apoptosis in human SEM cells assessed as activated caspase7 levels at 8.0 uM after 6 and 12 hrs by immunoblot analysis
SEM cells [9] = assay: Induction of apoptosis in human SEM cells assessed as activated caspase7 levels at 8 uM after 6 and 12 hrs by immunoblot analysis; format: functional, cell-based; procedure, shortened: as §1
SEM cells [10] = assay: Induction of apoptosis in human SEM cells assessed as early apoptotic cells at 8 uM measured after 24 hrs by annexin V-propidium iodide staining based flow cytometric analysis (reference value: 85.3%); format: functional; procedure, shortened: as §3
NALM-6 [11] = assay: Induction of apoptosis in human NALM6 cells assessed as necrotic cells at 8.5 uM measured after 24 hrs by annexin V-propidium iodide staining based flow cytometric analysis (reference value: 0.0%); format: functional; procedure, shortened: as §3
NALM-6 [12] = assay: Induction of apoptosis in human NALM6 cells assessed as activated caspase7 level at 4.5 uM after 6 and 12 hrs by immunoblot analysis; format: functional, cell-based; procedure, shortened: as §1
SEM cells [13] = assay: Induction of apoptosis in human SEM cells assessed as cleaved PARP levels at 8 uM after 3, 6 and 12 hrs by immunoblot analysis; format: functional, cell-based; procedure, shortened: as §1
[14] = Cytotoxicity against human NALM6 cells after 72 hrs by Cell-Titer Glo assay; format: functional, cell-based; details: NALM-6, 72 h
NALM-6 [15] = assay: Induction of apoptosis in human NALM6 cells assessed as activated caspase3 level at 4.5 uM after 12 hrs by immunoblot analysis; format: functional, cell-based; procedure, shortened: as §1
SEM cells [16] = assay: Induction of apoptosis in human SEM cells assessed as uncleaved PARP levels at 8 uM after 3 to 12 hrs by immunoblot analysis; format: functional, cell-based; procedure, shortened: as §1
SEM cells [17] = assay: Induction of apoptosis in human SEM cells assessed as late apoptotic cells at 8 uM measured after 24 hrs by annexin V-propidium iodide staining based flow cytometric analysis (reference value: 7.2%); format: functional; procedure, shortened: as §3
NALM-6 [18] = assay: Induction of apoptosis in human NALM6 cells assessed as early apoptotic cells at 8.5 uM measured after 24 hrs by annexin V-propidium iodide staining based flow cytometric analysis (reference value: 91.5%); format: functional; procedure, shortened: as §3
HEK293 = assay: Cytotoxicity against HEK293 cells after 72 hrs by Cell-Titer Glo assay; format: cell-based; details: Homo sapiens, HEK293, 72 h
NALM-6 [19] = assay: Induction of apoptosis in human NALM6 cells assessed as cleaved PARP level at 4.5 uM measured after 12 hrs by immunoblot analysis; format: functional, cell-based; procedure, shortened: as §1
NALM-6 [20] = assay: Induction of apoptosis in human NALM6 cells assessed as late apoptotic cells at 8.5 uM measured after 24 hrs by annexin V-propidium iodide staining based flow cytometric analysis (reference value: 4.3%); format: functional; procedure, shortened: as §3
SEM cells [21] = assay: Induction of apoptosis in human SEM cells assessed as viable cells at 8 uM measured after 24 hrs by annexin V-propidium iodide staining based flow cytometric analysis (reference value: 1.5%); format: functional; details: read-out: Activity; procedure, shortened: as §3
SEM cells [22] = assay: Effect on cell cycle in human SEM cells assessed as accumulation at G0/G1 phase at 8.5 uM after 24 hrs by propidium iodide staining based flow cytometry analysis (reference value: 45.75%); format: functional
HepG2 = assay: Cytotoxicity against human HepG2 cells after 72 hrs by Cell-Titer Glo assay; format: functional, cell-based; details: HepG2, 72 h
Jurkat = assay: Cytotoxicity against human Jurkat cells after 72 hrs by Cell-Titer Glo assay; format: functional, cell-based
[23] = molecular target: T1, c-Jun N-terminal kinase, JNK (Homo sapiens); assay: Induction of JNK phosphorylation in human NALM6 cells at 4.5 uM after 3 to 12 hrs by immunoblot analysis; format: cell-based; details: NALM-6; procedure, shortened: as §2

With `C=C[C@@](C)(/C=C/c1ccc(O)c(/C=C/C(=O)c2ccccc2)c1)CCC=C(C)C` the EC50 (BJ) was over 20 µM, the Activity (NALM-6 [1]) was “inactive” and the Activity [2] was “Active”. For the same compound, the Activity (SEM cells [3]) was “Active”, the EC50 (Raji) was over 26 µM and the EC50 [4] was 8 µM. It also gave an Activity (SEM cells [5]) of 55.75%, an Activity (SEM cells [6]) of 8% and an Activity (SEM cells [7]) of 0%. The Activity (SEM cells [8]) was “Active”, the Activity (SEM cells [9]) was “Active” and the Activity (SEM cells [10]) was 0.9%. For the same compound, the Activity (NALM-6 [11]) was 0.1%, the Activity (NALM-6 [12]) was “Active” and the Activity (SEM cells [13]) was “Active”. For the same compound, the EC50 [14] was 4.47 µM, the Activity (NALM-6 [15]) was “Active” and the Activity (SEM cells [16]) was “inactive”. The Activity (SEM cells [17]) was 81.1%, the Activity (NALM-6 [18]) was 2.5% and the EC50 (HEK293) was over 7.41 µM. For the same compound, the Activity (NALM-6 [19]) was “Active”, the Activity (NALM-6 [20]) was 81.2% and the viability at 8 µM (SEM cells [21]) was 6.9%. It also gave an Activity (SEM cells [22]) of 36.25%, an EC50 (HepG2) of over 52.1 µM and an EC50 (Jurkat) of over 49 µM. The Activity [23] was “inactive”.
